Shown are actives, neighbours in structure and some others; about 3.1% of the full set was active somewhere.
KCNQ1 inh: blocks the human KCNQ1 potassium channel; B-score at 10 µM; CHO-K1 KCNQ1, FluxOR thallium flux fluorescence; stronger effect = higher value; 1.3% of 310,000 active;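 active = compounds whose thallium flux B-score, printed positive for inhibition, exceeds three library SD while starting fluorescence stays within three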;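 note: channel opened by potassium depolarization with thallium stimulus after 20 min compound exposure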
KCNK9 block: inhibitors of human KCNK9 two-pore domain potassium channel | Q9NPC2 | HEK293 KCNK9, FluxOR thallium flux fluorescence; stronger effect = lower value | B-score at 10 µM | 1.2% of 310,000 active | AID 488922;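 active = ratio B-score over 3 SD below the library mean, with starting fluorescence within 5 SD of its mean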;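 note: negative B-score means less thallium flux so channel inhibition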
hERG protect: hERG (human) protection from proarrhythmic block. Q12809. CHO-hERG, FluxOR thallium flux, dofetilide IC70 present. activation (rescue from dofetilide block), less the hit threshold, % at 10 µM. 0.51% of 310,000 active. AID 1511;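 active = activation above the mean of controls blocked by dofetilide plus 5 SD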;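 note: thallium influx through hERG after potassium depolarization seen as dye fluorescence rise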
KCNQ1 act: human KCNQ1 channel potentiation or activation; CHO-K1 KCNQ1, thallium flux FluxOR fluorescence; stronger effect = higher value; B-score at 10 µM; 0.35% of 310,000 active;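 active = fluorescence ratio B-score, a plate-corrected score, at least three library SD, with initial intensity B-score within 5 SD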
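Assay system: stable KCNQ1 CHO-K1 line; medium: assay buffer, equal DMSO in all wells; timing: 90 min dye loading and 20 min compound exposure, both at room temperature; technique: kinetic FluxOR thallium fluorescence, 10-s 1-Hz baseline, 110-s post-stimulus read; read-out basis: B score of baseline-normalized fluorescence ratio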
KCNK3 block: human KCNK3 channel inhibition, primary screen; 0.84% of 340,000 active; AID 602410; CHO-KCNK3 thallium flux, FluxOR fluorescence; stronger effect = lower value; O14649; B-score at 10 µM;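 active = B-score under library mean minus 4 SD, starting fluorescence ratio at most library mean plus 5 SD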;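 note: more negative B-score means stronger inhibition of thallium flux through KCNK3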
Target sequence (O14649 whole entry, looked up): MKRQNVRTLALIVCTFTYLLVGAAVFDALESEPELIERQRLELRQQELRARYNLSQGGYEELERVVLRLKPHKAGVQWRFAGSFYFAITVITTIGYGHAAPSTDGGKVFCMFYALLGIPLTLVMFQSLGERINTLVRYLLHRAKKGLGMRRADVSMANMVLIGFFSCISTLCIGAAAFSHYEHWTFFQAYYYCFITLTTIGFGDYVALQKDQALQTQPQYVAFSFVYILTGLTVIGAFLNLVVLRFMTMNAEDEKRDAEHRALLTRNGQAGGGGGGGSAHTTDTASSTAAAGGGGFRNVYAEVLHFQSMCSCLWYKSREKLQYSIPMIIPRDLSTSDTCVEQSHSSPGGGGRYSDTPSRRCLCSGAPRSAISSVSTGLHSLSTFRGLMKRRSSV
KCNK9 inh conf: human KCNK9 inhibitor confirmation; 43% of 4,900 active; inhibition, % at 10 µM; HEK293 KCNK9 cells, FluxOR thallium flux fluorescence; AID 492992; shares compounds with KCNK9 block;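 active = thallium signal inhibited by more than 5 SD of the compound-free buffer control wells, on both duplicate plates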
Kir2-1 spec: tests whether KCNK9 modulators also affect mouse Kir2.1 | shares compounds with KCNK9 block | Kir2.1 cells, FluxOR thallium flux fluorescence | inhibition, % at 10 µM | 4% of 4,900 active | AID 492993;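 active = thallium signal drop more than 5 SD beyond the mean of the no-compound control wells, seen in both duplicate plates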;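 note: signal is fluorescence rise after thallium addition divided by baseline fluorescence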
KCNK9 uninduced: non-induced cell nonspecific activity of KCNK9 modulators; inhibition, % at 10 µM; 40% of 4,900 active; shares compounds with KCNK9 block; AID 492997; non-induced KCNK9-HEK293, FluxOR thallium flux;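 active = thallium signal drop beyond 5 SD of the untreated control mean, on both duplicate plates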
KCNK3 confirm: confirmation of human KCNK3 two-pore domain potassium channel inhibitors | CHO-KCNK3 thallium flux, FluxOR fluorescence; 0% buffer, 100% carvedilol maximal block | ratio percent of control, % at 10 µM | shares compounds with KCNK3 block | 99% of 2,400 active;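 active = ratio percent of control, averaged over triplicates, above buffer control mean plus 5 SD, cut at about 64% in these data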;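 note: ratio is the fluorescence rise from min to max over baseline after thallium stimulus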
KCNK3 noninduced: counter-screen for KCNK3 inhibitors: effect in non-induced cells | shares compounds with KCNK3 block | non-induced KCNK3 parental cells, FluxOR thallium flux; stronger effect = lower value | thallium flux ratio (lower = more inhibition) at 10 µM | 40% of 2,400 active | AID 651747;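 active = thallium flux ratio, averaged over three wells, more than 5 SD below the buffer control mean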;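 note: host cells are CHO cells without KCNK3 induction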
Numbers stand for hits; i = inactive; nt = not tested or not shown.

SMILES | KCNQ1 inh | KCNK9 block | hERG protect | KCNQ1 act | KCNK3 block | KCNK9 inh conf | Kir2-1 spec | KCNK9 uninduced | KCNK3 confirm | KCNK3 noninduced
COc1cc(CCC(=O)OCC(=O)N2CCc3ccccc32)cc(OC)c1OC | i | i | i | i | i | nt | nt | nt | nt | nt
CCOC(=O)[C@H]1[C@H]2COc3ccc(Br)cc3[C@@H]2N2C(=O)CN(Cc3ccccc3)C(=O)[C@@]12C | nt | nt | nt | nt | i | nt | nt | nt | nt | nt
Cc1ccc2sc(NNC(=O)c3cc(=O)c4ccccc4o3)nc2c1C | i | i | i | i | i | i | i | i | nt | nt
CCCN(CCC)C(=O)CSc1nc2ccccc2c(=O)n1CC1COc2ccccc2O1 (centres undefined) | i | i | i | i | i | i | i | i | nt | nt
CCOC(=O)c1c(CSC(=N)N)n(-c2ccc(C)cc2)c2cc(Br)c(OC(C)=O)cc12 | 6 | -8.7 | i | i | -12 | i | i | i | 129 | 0.15
CCC1SC2=NC(C)=C(C(=O)OC)C(c3ccc(C(=O)OC)cc3)N2C1=O (centres undefined) | i | i | i | i | i | nt | nt | nt | nt | nt
COc1ccc(/C=N/NC(=O)c2cccc(NC(=O)c3ccccc3Cl)c2)c(OC)c1 | i | -12 | i | i | -10 | 49% | i | i | 106 | i
COc1cc(/C=N/NC(=O)Nc2ccccc2)ccc1OC(C)=O | i | i | i | i | i | nt | nt | nt | nt | nt
COc1ccc(OC)c2c1C(=O)C(Cl)=C(Cl)C2=O | 10 | -9.76 | i | i | -8.87 | 58.0% | 41.0% | 87.0% | 150.7 | 0.089
CC(=O)Nc1cccc(NC(=O)CCNC(=O)c2ccccc2)c1 | i | i | i | i | i | nt | nt | nt | nt | nt
O=C(COc1ccc(-c2ccccc2)cc1)NNC(=O)Nc1ccccc1 | nt | nt | nt | nt | i | nt | nt | nt | nt | nt
COc1cccc(-c2nc(CS(=O)(=O)CC(=O)NCC(C)c3ccccc3)c(C)o2)c1 (centres undefined) | i | i | i | i | i | i | i | i | nt | nt
CCOC(=O)c1ccc(Cn2c(-c3ccccc3)nnc2-c2ccccc2)o1 | i | -13 | i | i | -9.33 | 56.0% | i | 40.5% | 114.7 | 0.152
COC(=O)c1c(C(=O)OC)c(-c2ccc(Cl)c(Cl)c2)n2c1CCC2 | i | -8.2 | i | i | i | 32% | i | 32% | 92 | i
CC(C)(C)n1nnnc1C(c1cccs1)N(Cc1ccccc1)Cc1ccco1 (centres undefined) | 9 | -19 | i | i | -12 | 66% | i | 46% | 113 | 0.15
COc1ccc(-c2[nH]c(-c3ccc4c(c3)OCO4)nc2-c2ccccc2)cc1 | 11 | -11 | i | i | -10 | 56% | i | 35% | 154 | 0.11
CC(OC(=O)c1ccc(O)cc1)C(=O)Nc1cc(C(F)(F)F)ccc1Cl (centres undefined) | 6 | -11 | i | i | -9.8 | i | i | 48% | 139 | 0.12
CCOc1ccccc1C(=O)Nc1cccc(-c2nnc(-c3ccccc3)o2)c1 | i | -15.5 | i | i | -9.49 | 45.0% | i | 28.5% | 107.3 | i
O=C(Nc1cccc(NC(=O)c2c(F)cccc2F)n1)c1c(F)cccc1F | i | -11 | i | 8 | -10.9 | 50.0% | i | 30.0% | 101.0 | i
COc1ccccc1Cn1c(-c2ccccc2OC)nc2ccccc21 | i | -11.3 | i | i | -9.12 | 25.5% | i | 47.5% | 109.3 | i
Cc1ccc(C)c(N2CCN(S(=O)(=O)c3ccc4c(c3)CC(C)N4C(=O)C3CC3)CC2)c1 (centres undefined) | i | i | i | i | -9.27 | i | i | i | 75.3 | i
CC(NC(=O)c1ccc(CS(=O)(=O)c2cccc(C(F)(F)F)c2)o1)c1ccc2c(c1)OCCO2 (centres undefined) | i | i | i | i | i | i | i | i | nt | nt
CSc1ccc(CN2CCC(CO)(CCOc3ccccc3)CC2)cc1 | i | i | i | i | i | nt | nt | nt | nt | nt
N#Cc1nc(COc2ccccc2Cl)oc1NCc1ccc(F)cc1 | i | i | i | i | i | nt | nt | nt | nt | nt
CCN(C(=O)COC(=O)C1CCC(C(C)(C)C)CC1)c1c(N)n(Cc2ccccc2)c(=O)[nH]c1=O (centres undefined) | nt | nt | nt | nt | i | nt | nt | nt | nt | nt
SMILES | KCNQ1 inh | KCNK9 block | hERG protect | KCNQ1 act | KCNK3 block | KCNK9 inh conf | Kir2-1 spec | KCNK9 uninduced | KCNK3 confirm | KCNK3 noninduced
O=C(CN1CCc2ccccc21)NCc1ccc2c(c1)OCO2 | i | i | i | i | i | nt | nt | nt | nt | nt
CCC(C)Nc1nc(N)c([N+](=O)[O-])c(Nc2cc(OC)ccc2OC)n1 (centres undefined) | i | -9.7 | i | i | i | 40% | i | i | 136 | 0.13
O=C(Nc1ccc([N+](=O)[O-])cc1Cl)c1cc(Cl)ccc1O | nt | nt | nt | nt | i | nt | nt | nt | nt | nt
CC(C)=CCOc1ccc2ccc(=O)oc2c1 | i | -11.6 | i | i | -9.25 | 37.0% | i | 34.5% | 118.7 | i
CCCN(CCC)c1ccc(CC(=O)NC(C)Cc2ccccc2)cc1 (centres undefined) | i | i | i | i | i | i | i | i | nt | nt
C/C(=N\NC(=S)NCCc1ccccc1)c1ccc(C#N)cc1 | i | i | i | i | i | nt | nt | nt | nt | nt
CCCOC(=O)c1ccc(NC(=O)c2ccccc2[N+](=O)[O-])cc1 | i | -8.18 | i | i | -8.8 | 48.5% | i | i | 104.7 | i
Cc1cc(C)cc(OCC(=O)Nc2cccc(-c3nnc(-c4ccco4)o3)c2)c1 | i | -10 | i | i | -12 | 44% | i | 60% | 115 | i
CCOc1ccc(C(=O)NNC(=O)CNC(=O)c2ccc(C)s2)cc1OC | nt | nt | nt | nt | i | nt | nt | nt | nt | nt
CCc1ccc(NC(=O)CN(N=Nc2nonc2C)c2nonc2C)cc1 | i | -9 | i | i | -11 | 64% | i | 34% | 115 | i
O=C(O)c1cc([N+](=O)[O-])ccc1C(=O)Nc1ccccc1 | i | i | i | i | i | nt | nt | nt | nt | nt
Cc1cccc(NC(=O)CN2CCc3cc4c(cc3C2C)OCCCO4)c1 (centres undefined) | i | i | i | i | i | i | i | i | nt | nt
CC(C)(C)c1ccc(CSc2nnc(-c3ccccn3)n2Cc2ccco2)cc1 | i | -11 | i | i | i | 66% | 42% | 40% | 126 | 0.14
CC(C)OCCCNC(=O)c1cc(-c2cccnc2)nc2ccccc12 | i | i | i | i | i | nt | nt | nt | nt | nt
COc1ccccc1NC(=O)CC(c1ccc(F)cc1)c1ccco1 (centres undefined) | i | -10 | i | i | i | 36% | i | 30% | 121 | 0.15
